Key:
Type in all cases: functional
[1] = system: HT-29; experiment: Growth inhibition of human HT-29 cells assessed as cell growth at 10^-6 M after 48 hrs by SRB assay; details: HT-29, 48 h, read-out: Activity
[2] = system: SF-268; experiment: Growth inhibition of human SF268 cells assessed as cell growth at 10^-5 M after 48 hrs by SRB assay; details: SF-268, 48 h, read-out: Activity
[3] = system: SNB-75; experiment: Cytotoxicity against human SNB75 cells after 48 hrs by SRB assay; details: SNB-75, 48 h
In short: (§1)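 NCI 60-cell-line panel of human tumour lines from nine cancer types. Continuous 48 h exposure at five 10-fold dilutions from 10^-4 to 10^-8 M, with 5-FU as positive control. SRB protein stain read spectrophotometrically at time zero, untreated control and each concentration. GI50, TGI and LC50 were derived from the [(Ti−Tz)/(C−Tz)]×100 growth relations, and out-of-range values are given as > or < the tested limits.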

[4] = Growth inhibition of human OVCAR8 cells assessed as cell growth at 10^-6 M after 48 hrs by SRB assay; details: OVCAR-8, 48 h, read-out: Activity
[5] = system: HT-29; experiment: Growth inhibition of human HT-29 cells assessed as cell growth at 10^-5 M after 48 hrs by SRB assay; details: HT-29, 48 h, read-out: Activity
[6] = system: T47D; experiment: Growth inhibition of human T47D cells assessed as cell growth at 10^-6 M after 48 hrs by SRB assay; details: read-out: Activity
[7] = Growth inhibition of human HCT15 cells assessed as cell growth at 10^-6 M after 48 hrs by SRB assay; details: HCT-15, 48 h, read-out: Activity
[8] = system: RPMI-8226; experiment: Growth inhibition of human RPMI8226 cells assessed as cell growth at 10^-7 M after 48 hrs by SRB assay; details: RPMI-8226, 48 h, read-out: Activity
[9] = system: SN12C; experiment: Growth inhibition of human SN12C cells assessed as cell growth at 10^-8 M after 48 hrs by SRB assay; details: read-out: Activity
[10] = system: DU-145; experiment: Cytotoxicity against human DU145 cells after 48 hrs by SRB assay; details: DU-145, 48 h; in short: as §1
[11] = system: NCI-H226; experiment: Growth inhibition of human NCI-H226 cells assessed as cell growth at 10^-6 M after 48 hrs by SRB assay; details: NCI-H226, 48 h, read-out: Activity
[12] = system: IGROV-1; experiment: Growth inhibition of human IGROV1 cells assessed as cell growth at 10^-4 M after 48 hrs by SRB assay; details: IGROV-1, 48 h, read-out: Activity
[13] = system: ACHN; experiment: Cytotoxicity against human ACHN cells after 48 hrs by SRB assay; in short: as §1
[14] = system: M14; experiment: Cytotoxicity against human M14 cells after 48 hrs by SRB assay; details: M14, 48 h; in short: as §1
[15] = system: NCI-H322M; experiment: Growth inhibition of human NCI-H322M cells assessed as cell growth at 10^-5 M after 48 hrs by SRB assay; details: read-out: Activity
[16] = system: SF-295; experiment: Cytotoxicity against human SF295 cells after 48 hrs by SRB assay; details: SF-295, 48 h; in short: as §1
[17] = system: LOX IMVI; experiment: Cytotoxicity against human LOXIMVI cells after 48 hrs by SRB assay; in short: as §1
[18] = system: SNB-19; experiment: Cytotoxicity against human SNB19 cells after 48 hrs by SRB assay; details: SNB-19, 48 h; in short: as §1
[19] = system: SNB-75; experiment: Growth inhibition of human SNB75 cells assessed as cell growth at 10^-4 M after 48 hrs by SRB assay; details: SNB-75, 48 h, read-out: Activity
[20] = system: HCT-116; experiment: Growth inhibition of human HCT116 cells assessed as cell growth at 10^-7 M after 48 hrs by SRB assay; details: HCT-116, 48 h, read-out: Activity
[21] = system: NCI-H460; experiment: Growth inhibition of human NCI-H460 cells assessed as cell growth at 10^-4 M after 48 hrs by SRB assay; details: NCI-H460, 48 h, read-out: Activity
[22] = system: HCT-116; experiment: Growth inhibition of human HCT116 cells assessed as cell growth at 10^-6 M after 48 hrs by SRB assay; details: HCT-116, 48 h, read-out: Activity
[23] = Growth inhibition of human MOLT4 cells assessed as cell growth at 10^-6 M after 48 hrs by SRB assay; details: MOLT-4, 48 h, read-out: Activity
[24] = system: NCI-H226; experiment: Cytotoxicity against human NCI-H226 cells after 48 hrs by SRB assay; details: NCI-H226, 48 h; in short: as §1
[25] = system: SK-MEL-28; experiment: Growth inhibition of human SK-MEL-28 cells assessed as cell growth at 10^-7 M after 48 hrs by SRB assay; details: SK-MEL-28, 48 h, read-out: Activity
[26] = system: SW-620; experiment: Growth inhibition of human SW620 cells assessed as cell growth at 10^-7 M after 48 hrs by SRB assay; details: SW-620, 48 h, read-out: Activity
[27] = system: SR; experiment: Growth inhibition of human SR cells assessed as cell growth at 10^-4 M after 48 hrs by SRB assay; details: read-out: Activity
[28] = system: SF-539; experiment: Cytotoxicity against human SF539 cells after 48 hrs by SRB assay; details: SF-539, 48 h; in short: as §1
[29] = system: M14; experiment: Growth inhibition of human M14 cells assessed as cell growth at 10^-5 M after 48 hrs by SRB assay; details: M14, 48 h, read-out: Activity
[30] = read-out: LC50 (the source's name)
[31] = read-out: pLC50 (the source's name) (converted)

## Cc1ccc(-c2nc3ccc(Cl)cc3c(=O)n2/N=C/c2ccccc2)cc1
[1]
  growth at 1 µM: 94%
[2]
  growth at 10 µM: 50%
[3]; read-out: GI50
  GI50: 1.39 µM
[3]; [30]
  CC50: > 100 µM
[3]; read-out: TGI
  TGI: 4.74 µM
[3]; read-out: pGI50 (converted)
  GI50: 1.38 µM
[3]; [31]
  CC50: > 100 µM
[3]; read-out: pTGI (converted)
  TGI: 4.79 µM
[4]
  growth at 1 µM: 89%
[5]
  growth at 10 µM: 69%
[6]
  growth at 1 µM: 100%
[7]
  growth at 1 µM: 93%
[8]
  growth at 0.1 µM: 94%
[9]
  growth at 0.01 µM: 104%
[10]; read-out: GI50
  GI50: 58.4 µM
[10]; [30]
  CC50: > 100 µM
[10]; read-out: TGI
  TGI: > 100 µM
[10]; read-out: pGI50 (converted)
  GI50: 58.9 µM
[10]; [31]
  CC50: > 100 µM
[10]; read-out: pTGI
  TGI: > 100 µM
[11]
  growth at 1 µM: 79%
[12]
  growth at 100 µM: 25%
[13]; read-out: GI50
  GI50: 0.627 µM
[13]; [30]
  CC50: > 100 µM
[13]; read-out: TGI
  TGI: > 100 µM
[13]; read-out: pGI50 (converted)
  GI50: 0.631 µM
[13]; [31]
  CC50: > 100 µM
[13]; read-out: pTGI
  TGI: > 100 µM
[14]; read-out: GI50
  GI50: 56.2 µM
[14]; [30]
  CC50: > 100 µM
[14]; read-out: TGI
  TGI: > 100 µM
[14]; read-out: pGI50 (converted)
  GI50: 56.2 µM
[14]; [31]
  CC50: > 100 µM
[14]; read-out: pTGI
  TGI: > 100 µM
[15]
  growth at 10 µM: 52%
[16]; read-out: GI50
  GI50: 4.73 µM
[16]; [30]
  CC50: > 100 µM
[16]; read-out: TGI
  TGI: > 100 µM
[16]; read-out: pGI50 (converted)
  GI50: 4.79 µM
[16]; [31]
  CC50: > 100 µM
[16]; read-out: pTGI
  TGI: > 100 µM
[17]; read-out: GI50
  GI50: 70.1 µM
[17]; [30]
  CC50: > 100 µM
[17]; read-out: TGI
  TGI: > 100 µM
[17]; read-out: pGI50 (converted)
  GI50: 70.8 µM
[17]; [31]
  CC50: > 100 µM
[17]; read-out: pTGI
  TGI: > 100 µM
[18]; read-out: GI50
  GI50: 5 µM
[18]; [30]
  CC50: > 100 µM
[18]; read-out: TGI
  TGI: > 100 µM
[18]; read-out: pGI50 (converted)
  GI50: 5.01 µM
[18]; [31]
  CC50: > 100 µM
[18]; read-out: pTGI
  TGI: > 100 µM
[19]
  growth at 100 µM: -43%
[20]
  growth at 0.1 µM: 96%
[21]
  growth at 100 µM: 24%
[22]
  growth at 1 µM: 87%
[23]
  growth at 1 µM: 99%
[24]; read-out: GI50
  GI50: 5.14 µM
[24]; [30]
  CC50: > 100 µM
[24]; read-out: TGI
  TGI: > 100 µM
[24]; read-out: pGI50 (converted)
  GI50: 5.13 µM
[24]; [31]
  CC50: > 100 µM
[24]; read-out: pTGI
  TGI: > 100 µM
[25]
  growth at 0.1 µM: 97%
[26]
  growth at 0.1 µM: 93%
[27]
  growth at 100 µM: 62%
[28]; read-out: GI50
  GI50: > 100 µM
[28]; [30]
  CC50: > 100 µM
[28]; read-out: TGI
  TGI: > 100 µM
[28]; read-out: pGI50 (converted)
  GI50: > 100 µM
[28]; [31]
  CC50: > 100 µM
[28]; read-out: pTGI
  TGI: > 100 µM
[29]
  growth at 10 µM: 60%

Source: ChEMBL document CHEMBL3259728, “Design, synthesis and biological evaluation of some novel substituted quinazolines as antitumor agents” (2014)
